In ChEMBL document CHEMBL4689842, “EUbOPEN Chemogenomics Library wave 1” (2021):
Values joined by “and” are separate entries in the source; they are usually repeats but may differ in a detail not shown here. Equal values may be shown once.

System: HEK-293T
Assay: Multiplex assay against HEK293T;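 for Population Tubulin-Different-Phenotype (%): share of the cells with healthy nuclei that show this phenotype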
Assay type: toxicity, cell-based
Details: human
Procedure, shortened: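 Cells were classed with CellPathfinder machine-learning gating, first as Hoechst high-intensity objects or normal cells, then (normal cells) as healthy, pyknosed or fragmented nuclei, and finally (pyknosed cells) as mitotic or apoptotic. Staining of live cells at seeding used Hoechst33342, BioTracker Green Microtubule Cytoskeleton Dye, MitoTracker Red and Annexin V Alexa Fluor 680, with imaging on a CQ1 microscope at 37°C and 5% CO2 after compound addition. Tubulin, mitochondrial-mass and membrane-permeability phenotypes are per cents of healthy-nucleus cells.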

[1] = 12 h, 1 µM, compound concentration 1 uM, replicate 1
[2] = 12 h, 1 µM, compound concentration 1 uM, replicate 2
[3] = 12 h, 10 µM, compound concentration 10 uM, replicate 1
[4] = 12 h, 10 µM, compound concentration 10 uM, replicate 2
[5] = 24 h, 1 µM, compound concentration 1 uM, replicate 1
[6] = 24 h, 1 µM, compound concentration 1 uM, replicate 2
[7] = 24 h, 10 µM, compound concentration 10 uM, replicate 1
[8] = 24 h, 10 µM, compound concentration 10 uM, replicate 2
[9] = 48 h, 1 µM, compound concentration 1 uM, replicate 1
[10] = 48 h, 1 µM, compound concentration 1 uM, replicate 2
[11] = 48 h, 10 µM, compound concentration 10 uM, replicate 1
[12] = 48 h, 10 µM, compound concentration 10 uM, replicate 2

## Cc1cc(C)cc(-c2cnc3cc(Cl)c(-c4cccc(O)c4)cc3c2OCCCN)c1
[1]
  Population Apoptotic (%): 53%
  Population Fragmented Nuclei (%): 11%
  Population Healthy Nuclei (%): 40%
  Population Hoechst High Intensity Objects (%): 10%
  Population Membrane Permeable-Phenotype (%): 3%
  Population Mitochondria Different-Phenotype (%): 95%
  Population Mitotic Cells (%): 46%
  Population Normal (%): 89%
  Population Pyknosed Nuclei (%): 47%
  Population Tubulin-Different-Phenotype (%): 92%
  Total Cell Count: 349
[2]
  Population Apoptotic (%): 31%
  Population Fragmented Nuclei (%): 5%
  Population Healthy Nuclei (%): 43%
  Population Hoechst High Intensity Objects (%): 3%
  Population Membrane Permeable-Phenotype (%): 6%
  Population Mitochondria Different-Phenotype (%): 66%
  Population Mitotic Cells (%): 68%
  Population Normal (%): 96%
  Population Pyknosed Nuclei (%): 50%
  Population Tubulin-Different-Phenotype (%): 63%
  Total Cell Count: 251
[3]
  Population Apoptotic (%): 70%
  Population Fragmented Nuclei (%): 23%
  Population Healthy Nuclei (%): 1%
  Population Hoechst High Intensity Objects (%): 13%
  Population Membrane Permeable-Phenotype (%): 33%
  Population Mitochondria Different-Phenotype (%): 33%
  Population Mitotic Cells (%): 29%
  Population Normal (%): 86%
  Population Pyknosed Nuclei (%): 74%
  Population Tubulin-Different-Phenotype (%): 66%
  Total Cell Count: 226
[4]
  Population Apoptotic (%): 90%
  Population Fragmented Nuclei (%): 5%
  Population Healthy Nuclei (%): 18%
  Population Hoechst High Intensity Objects (%): 3%
  Population Membrane Permeable-Phenotype (%): 0%
  Population Mitochondria Different-Phenotype (%): 91%
  Population Mitotic Cells (%): 9%
  Population Normal (%): 96%
  Population Pyknosed Nuclei (%): 76%
  Population Tubulin-Different-Phenotype (%): 97%
  Total Cell Count: 192
[5]
  Population Apoptotic (%): 53%
  Population Fragmented Nuclei (%): 15%
  Population Healthy Nuclei (%): 26%
  Population Hoechst High Intensity Objects (%): 12%
  Population Membrane Permeable-Phenotype (%): 1%
  Population Mitochondria Different-Phenotype (%): 98%
  Population Mitotic Cells (%): 46%
  Population Normal (%): 87%
  Population Pyknosed Nuclei (%): 57%
  Population Tubulin-Different-Phenotype (%): 90%
  Total Cell Count: 358
[6]
  Population Apoptotic (%): 39%
  Population Fragmented Nuclei (%): 6%
  Population Healthy Nuclei (%): 56%
  Population Hoechst High Intensity Objects (%): 2%
  Population Mitochondria Different-Phenotype (%): 81%
  Population Mitotic Cells (%): 60%
  Population Normal (%): 97%
  Population Pyknosed Nuclei (%): 36%
  Population Tubulin-Different-Phenotype (%): 79%
  Total Cell Count: 296
[7]
  Population Apoptotic (%): 77%
  Population Fragmented Nuclei (%): 22%
  Population Healthy Nuclei (%): 1%
  Population Hoechst High Intensity Objects (%): 12%
  Population Membrane Permeable-Phenotype (%): 0%
  Population Mitochondria Different-Phenotype (%): 66%
  Population Mitotic Cells (%): 22%
  Population Normal (%): 87%
  Population Pyknosed Nuclei (%): 76%
  Population Tubulin-Different-Phenotype (%): 66%
  Total Cell Count: 232
[8]
  Population Apoptotic (%): 94%
  Population Fragmented Nuclei (%): 6%
  Population Healthy Nuclei (%): 9%
  Population Hoechst High Intensity Objects (%): 8%
  Population Membrane Permeable-Phenotype (%): 6%
  Population Mitochondria Different-Phenotype (%): 75%
  Population Mitotic Cells (%): 5%
  Population Normal (%): 91%
  Population Pyknosed Nuclei (%): 83%
  Population Tubulin-Different-Phenotype (%): 75%
  Total Cell Count: 183
[9]
  Population Apoptotic (%): 51%
  Population Fragmented Nuclei (%): 17%
  Population Healthy Nuclei (%): 13%
  Population Hoechst High Intensity Objects (%): 18%
  Population Membrane Permeable-Phenotype (%): 0%
  Population Mitochondria Different-Phenotype (%): 87%
  Population Mitotic Cells (%): 48%
  Population Normal (%): 81%
  Population Pyknosed Nuclei (%): 68%
  Population Tubulin-Different-Phenotype (%): 75%
  Total Cell Count: 352
[10]
  Population Apoptotic (%): 33%
  Population Fragmented Nuclei (%): 5%
  Population Healthy Nuclei (%): 75%
  Population Hoechst High Intensity Objects (%): 6%
  Population Membrane Permeable-Phenotype (%): 3%
  Population Mitochondria Different-Phenotype (%): 55%
  Population Mitotic Cells (%): 66%
  Population Normal (%): 93%
  Population Pyknosed Nuclei (%): 19%
  Population Tubulin-Different-Phenotype (%): 69%
  Total Cell Count: 406
[11]
  Population Apoptotic (%): 80%
  Population Fragmented Nuclei (%): 27%
  Population Healthy Nuclei (%): 1%
  Population Hoechst High Intensity Objects (%): 16%
  Population Membrane Permeable-Phenotype (%): 0%
  Population Mitochondria Different-Phenotype (%): 50%
  Population Mitotic Cells (%): 19%
  Population Normal (%): 83%
  Population Pyknosed Nuclei (%): 71%
  Population Tubulin-Different-Phenotype (%): 50%
  Total Cell Count: 238
[12]
  Population Apoptotic (%): 96%
  Population Fragmented Nuclei (%): 15%
  Population Healthy Nuclei (%): 14%
  Population Hoechst High Intensity Objects (%): 7%
  Population Membrane Permeable-Phenotype (%): 12%
  Population Mitochondria Different-Phenotype (%): 79%
  Population Mitotic Cells (%): 3%
  Population Normal (%): 92%
  Population Pyknosed Nuclei (%): 70%
  Population Tubulin-Different-Phenotype (%): 83%
  Total Cell Count: 179

## CCn1c(=O)c(-c2ccc(Cl)cc2Cl)cc2cnc(Nc3ccc(N4CCNCC4)c(F)c3)nc21
[3]
  Population Fragmented Nuclei (%): 32% and 25% and 19%
  Population Hoechst High Intensity Objects (%): 51% and 56% and 22%
  Population Membrane Permeable-Phenotype (%): 0% and 19% and 5%
  Population Normal (%): 48% and 43% and 77%
  Population Pyknosed Nuclei (%): 63% and 42% and 26%
  Population Tubulin-Different-Phenotype (%): 40% and 64% and 37%
[4]
  Population Tubulin-Different-Phenotype (%): 85% and 75% and 43%
[7]
  Population Fragmented Nuclei (%): 38% and 33% and 20%
  Population Normal (%): 40% and 41% and 81%
  Total Cell Count: 280 and 738 and 614
[8]
  Population Fragmented Nuclei (%): 16% and 32% and 12%
  Population Healthy Nuclei (%): 43% and 40% and 83%
  Population Normal (%): 39% and 33% and 93%
  Population Tubulin-Different-Phenotype (%): 75% and 91% and 46%
[11]
  Population Apoptotic (%): 75%
  Population Fragmented Nuclei (%): 46%
  Population Healthy Nuclei (%): 3%
  Population Hoechst High Intensity Objects (%): 56%
  Population Membrane Permeable-Phenotype (%): 0%
  Population Mitochondria Different-Phenotype (%): 25%
  Population Mitotic Cells (%): 24%
  Population Normal (%): 43%
  Population Pyknosed Nuclei (%): 50%
  Population Tubulin-Different-Phenotype (%): 0%
  Total Cell Count: 280
[12]
  Population Apoptotic (%): 100%
  Population Fragmented Nuclei (%): 32%
  Population Healthy Nuclei (%): 38%
  Population Hoechst High Intensity Objects (%): 63%
  Population Membrane Permeable-Phenotype (%): 7%
  Population Mitochondria Different-Phenotype (%): 92%
  Population Mitotic Cells (%): 0%
  Population Normal (%): 36%
  Population Pyknosed Nuclei (%): 28%
  Population Tubulin-Different-Phenotype (%): 82%
  Total Cell Count: 296
